Source: ChEMBL document CHEMBL4433221, “Novel Sustainable-by-Design HDAC Inhibitors for the Treatment of Alzheimer's Disease” (ACS Med Chem Lett, 2019)
Activity calls are given as the source filed them. The calls are words filed in the database; no cut-off is given here.

Key:
[1] = molecular target: Histone deacetylase 4 (Homo sapiens) (UniProt P56524); assay: Inhibition of human recombinant HDAC4 using fluorogenic trifluoroacetyl lysine as substrate at 10 uM by fluorescence method
Summary of the method: (§1)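 Selectivity profile across HDAC isoforms 1–11 at a single concentration of 10 μM, run in duplicate.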

[2] = molecular target: T1, Protein deacetylase HDAC6 (Homo sapiens) (UniProt Q9UBN7); assay: Inhibition of human recombinant HDAC6 using fluorogenic peptide p53 residues 379-382 (RHKK(Ac)AMC) as residues at 10 uM by fluorescence method; summary of the method: as §1
T1 sequence (whole entry): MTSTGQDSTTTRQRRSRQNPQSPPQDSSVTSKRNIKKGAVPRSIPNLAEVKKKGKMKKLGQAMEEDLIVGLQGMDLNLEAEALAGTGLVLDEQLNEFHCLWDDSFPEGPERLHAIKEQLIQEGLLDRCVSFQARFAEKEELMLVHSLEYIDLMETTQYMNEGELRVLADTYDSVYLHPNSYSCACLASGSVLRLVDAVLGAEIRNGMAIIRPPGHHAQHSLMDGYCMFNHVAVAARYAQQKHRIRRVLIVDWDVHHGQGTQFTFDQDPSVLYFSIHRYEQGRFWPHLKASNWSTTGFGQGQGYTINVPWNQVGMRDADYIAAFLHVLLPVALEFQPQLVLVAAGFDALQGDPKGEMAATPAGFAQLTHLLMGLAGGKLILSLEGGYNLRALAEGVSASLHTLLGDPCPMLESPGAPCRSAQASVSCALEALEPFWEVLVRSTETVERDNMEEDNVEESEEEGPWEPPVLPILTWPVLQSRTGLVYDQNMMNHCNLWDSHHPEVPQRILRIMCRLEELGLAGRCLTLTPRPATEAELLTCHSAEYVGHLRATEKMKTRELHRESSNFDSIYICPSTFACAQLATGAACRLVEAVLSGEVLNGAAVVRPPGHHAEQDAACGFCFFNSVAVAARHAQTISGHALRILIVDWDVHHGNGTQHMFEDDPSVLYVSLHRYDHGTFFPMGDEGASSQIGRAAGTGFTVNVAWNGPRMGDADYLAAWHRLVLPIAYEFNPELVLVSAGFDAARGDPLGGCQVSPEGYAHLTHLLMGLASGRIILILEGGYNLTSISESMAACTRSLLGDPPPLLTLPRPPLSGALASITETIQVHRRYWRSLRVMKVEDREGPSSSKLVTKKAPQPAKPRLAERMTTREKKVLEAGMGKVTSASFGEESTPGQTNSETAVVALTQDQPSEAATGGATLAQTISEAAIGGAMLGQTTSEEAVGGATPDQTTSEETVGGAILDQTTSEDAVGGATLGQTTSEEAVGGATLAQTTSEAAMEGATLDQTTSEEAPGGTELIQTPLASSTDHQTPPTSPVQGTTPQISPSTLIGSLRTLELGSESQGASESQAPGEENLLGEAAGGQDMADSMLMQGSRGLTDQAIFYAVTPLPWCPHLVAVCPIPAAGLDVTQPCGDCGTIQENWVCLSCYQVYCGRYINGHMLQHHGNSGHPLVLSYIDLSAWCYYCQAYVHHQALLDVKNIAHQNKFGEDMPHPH

[3] = Neurotoxicity against rat CGN cells assessed as cell viability at 5 uM incubated for 24 hrs by MTT assay; type: toxicity, cell-based; conditions: read-out: Activity
Summary of the method: (§2)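 Primary rat cerebellar granule neuron cultures were exposed for 24 h to 5, 25 or 50 μM. Viability was measured by MTT and expressed as percentage of untreated controls, as mean ± SE of at least three experiments, each run in triplicate.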

[4] = species: Rattus norvegicus; assay: Neuroprotective activity against low serum/K+ deprivation-induced toxicity in rat CGN cells assessed as increase in cell viability at 5 to 25 uM pre-treated for 6 hrs followed by 24 hrs co-treatment with serum/K+ starvation and measured after 24 hrs by MTT assay; type: functional, cell-based
Summary of the method: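 Primary rat cerebellar granule neurons were pretreated for 6 h, then cotreated for 24 h under low-serum and K+ deprivation to induce death. Viability was compared with control and deprivation-only conditions, with tacrine as reference compound.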

[5] = system: N9; assay: Immunomodulatory activity in mouse N9 cells assessed as reduction in LPS-induced MRC1 expression at 5 to 25 uM incubated for 24 hrs by Western blot analysis; type: functional, cell-based
Summary of the method: (§3)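 N9 mouse microglial cells stimulated with LPS (100 ng/mL) and treated at 5 and 25 μM. iNOS and MRC1 levels were read by Western blot with GAPDH as loading control. Densitometry is expressed as percentage of LPS-only cells, as mean ± SE of three independent experiments.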

[6] = molecular target: Histone deacetylase (Mus musculus) (UniProt Q8VH37+Q9Z2V6+Q9Z2V5+O09106+Q8C2B3+P70288+O88895+Q91WA3+Q99N13+Q6NZM9+Q6P3E7); conditions: at 5 to 25 µM
[7] = Neurotoxicity against rat CGN cells assessed as cell viability at 50 uM incubated for 24 hrs by MTT assay; type: toxicity, cell-based; conditions: read-out: Activity; summary of the method: as §2
[8] = system: N9; assay: Immunomodulatory activity in mouse N9 cells assessed as increase in LPS-induced MRC1 expression at 25 uM incubated for 24 hrs by Western blot analysis; type: functional, cell-based; summary of the method: as §3

Chain of Histone deacetylase 4 (Homo sapiens) (P56524 whole entry, canonical isoform): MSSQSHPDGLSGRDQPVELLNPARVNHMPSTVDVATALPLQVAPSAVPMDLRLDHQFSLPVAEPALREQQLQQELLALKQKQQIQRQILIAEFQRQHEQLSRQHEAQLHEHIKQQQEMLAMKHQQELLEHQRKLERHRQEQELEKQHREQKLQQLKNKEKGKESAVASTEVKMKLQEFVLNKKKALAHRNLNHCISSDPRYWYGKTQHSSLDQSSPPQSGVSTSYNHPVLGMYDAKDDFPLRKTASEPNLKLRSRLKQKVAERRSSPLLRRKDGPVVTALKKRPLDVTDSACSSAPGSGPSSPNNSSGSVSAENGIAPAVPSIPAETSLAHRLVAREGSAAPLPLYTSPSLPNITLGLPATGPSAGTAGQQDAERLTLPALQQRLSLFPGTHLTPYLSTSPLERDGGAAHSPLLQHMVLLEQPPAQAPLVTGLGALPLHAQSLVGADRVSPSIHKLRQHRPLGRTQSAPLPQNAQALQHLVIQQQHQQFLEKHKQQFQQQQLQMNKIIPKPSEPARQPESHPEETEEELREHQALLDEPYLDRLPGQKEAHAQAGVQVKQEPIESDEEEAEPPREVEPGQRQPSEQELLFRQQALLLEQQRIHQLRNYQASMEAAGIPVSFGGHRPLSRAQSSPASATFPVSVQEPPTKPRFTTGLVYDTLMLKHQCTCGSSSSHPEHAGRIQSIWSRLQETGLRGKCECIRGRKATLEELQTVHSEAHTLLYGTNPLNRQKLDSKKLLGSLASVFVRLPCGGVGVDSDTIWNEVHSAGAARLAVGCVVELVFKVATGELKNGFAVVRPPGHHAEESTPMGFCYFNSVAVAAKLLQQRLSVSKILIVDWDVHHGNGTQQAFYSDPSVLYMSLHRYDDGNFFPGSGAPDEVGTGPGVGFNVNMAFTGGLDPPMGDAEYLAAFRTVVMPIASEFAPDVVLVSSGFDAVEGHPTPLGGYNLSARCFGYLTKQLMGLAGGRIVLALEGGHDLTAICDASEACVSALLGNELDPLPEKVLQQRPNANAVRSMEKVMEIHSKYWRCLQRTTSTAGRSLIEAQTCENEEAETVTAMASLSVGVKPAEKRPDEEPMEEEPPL

inhibition [1] | inhibition [2] | inhibition [6] | SMILES | viability at 24 h, 5 µM [3] [%] | Activity [4] | Activity [5] | viability at 24 h, 50 µM [7] [%] | Activity [8]
inactive | Active | Active | COc1cccc(CCCCCCCC(=O)NO)c1 | ≤ 50 | inactive | Dose-dependent effect |  | 
inactive | Active | Active | COC(=O)c1c(CCCCCCCC(=O)NO)cccc1OC |  | inactive |  | > 80 | Active
